From ChEMBL document CHEMBL1127338, “Synthesis and antifungal activity of 1,3,2-benzodithiazole S-oxides” (J Med Chem, 1994)
In brackets after ≈: the same amount, converted by molar mass.

Assays:
Candida albicans [1] = assay: Antifungal activity against Candida albicans 10231 strain; assay type: functional
How it was run: (§1)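 MIC determined by microtiter broth dilution in yeast nitrogen base with 0.05% glucose. Inoculum came from an overnight plate culture, at a final 5×10^4 cfu/mL. Plates were incubated at 35 °C for 24-48 h. MIC was taken as the lowest drug concentration completely inhibiting visible growth. 10231, 442 and 579A are clinical isolates; 38247 is a nonclinical amphotericin-resistant strain.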

Candida albicans [2] = assay: Antifungal activity against Candida albicans 38247 strain; assay type: functional; how it was run: as §1
Candida albicans [3] = assay: Antifungal activity against Candida albicans CCH442 strain; assay type: functional; how it was run: as §1
Candida albicans [4] = assay: Antifungal activity against Candida albicans 579A strain; assay type: functional; how it was run: as §1
Rattus norvegicus [5] = assay: plasma concentration of total radio activity 30 minutes after intravenous administration in rats; assay type: ADME, organism-based; settings: in vivo, 0.5 h
How it was run: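 Rats given a single 5 mg/kg iv dose of 14C-labelled compound (~15 μCi each) in ethanol/propylene glycol/saline (20:35:45). At 30 min, one male and two female rats were anesthetized with CO2 and bled by cardiac puncture. Plasma was separated from heparinized blood by centrifugation at 4 °C for 15 min. Duplicate aliquots were counted by liquid scintillation with quench correction.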

Rattus norvegicus [6] = assay: % of the total radioactive dose of compound present in the 0-24 hour urine after a single 5 mg/kg dose administered intravenously in rats; assay type: ADME, organism-based; set-up: dose 5 mg/kg, route intravenous; settings: in vivo, iv
How it was run: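 14C-benzylic-labelled compound mixed with unlabelled material, given once iv at 5 mg/kg (~15 μCi per rat) as a 5 mg/mL solution in ethanol/propylene glycol/saline (20:35:45). Urine and feces collected daily for 3 days from two rats. Duplicate urine aliquots counted by liquid scintillation with quench correction. Fecal homogenates oxidized to 14CO2 before counting.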

Row | Structure (SMILES) | MIC (Candida albicans [1]) | MIC (Candida albicans [2]) | MIC (Candida albicans [3]) | MIC (Candida albicans [4]) | Plasma concentration (Rattus norvegicus [5]) | Excretion (Rattus norvegicus [6])
1 | CCC(CC)N1Sc2ccccc2[S+]1[O-] (stereo not drawn) | 100 µg/mL (≈ 414 µM) | 50 µg/mL (≈ 207 µM) | 100 µg/mL (≈ 414 µM) | 100 µg/mL (≈ 414 µM) |  | 
2 | Cc1cccc2c1[S+]([O-])N(Cc1ccccc1)S2 (stereo not drawn) | 0.78 µg/mL (≈ 2.83 µM) | 1.56 µg/mL (≈ 5.66 µM) | 1.56 µg/mL (≈ 5.66 µM) | 0.78 µg/mL (≈ 2.83 µM) |  | 
3 | CC(C)(C)CCN1Sc2ccccc2[S+]1[O-] (stereo not drawn) | 1.56 µg/mL (≈ 6.11 µM) |  | 1.56 µg/mL (≈ 6.11 µM) | 3.12 µg/mL (≈ 12.2 µM) |  | 
4 | c1ccc(CN2Sc3ccccc3S2)cc1 | 6.25 µg/mL (≈ 25.5 µM) | 25 µg/mL (≈ 102 µM) | 12.5 µg/mL (≈ 50.9 µM) | 6.25 µg/mL (≈ 25.5 µM) |  | 
5 | [O-][S+]1c2ccccc2SN1Cc1ccccc1 (stereo not drawn) |  |  |  |  | 4.6 ug equiv ml-1 | 88%
6 | [O-][S+]1c2c(F)c(F)c(F)c(F)c2SN1Cc1ccccc1 (stereo not drawn) | 6.25 µg/mL (≈ 18.8 µM) | 12.5 µg/mL (≈ 37.5 µM) | 12.5 µg/mL (≈ 37.5 µM) | 6.25 µg/mL (≈ 18.8 µM) |  | 
7 | CCCN1Sc2ccccc2S1 | 3.12 µg/mL (≈ 15.8 µM) | 25 µg/mL (≈ 127 µM) | 12.5 µg/mL (≈ 63.3 µM) | 3.12 µg/mL (≈ 15.8 µM) |  | 
8 | [O-][S+]1c2c(F)c(F)c(N3CCOCC3)c(F)c2SN1Cc1ccccc1 (stereo not drawn) | 50 µg/mL (≈ 125 µM) | 12.5 µg/mL (≈ 31.2 µM) | 50 µg/mL (≈ 125 µM) | 25 µg/mL (≈ 62.4 µM) |  | 
9 | CC(c1ccccc1)N1Sc2ccccc2[S+]1[O-] (stereo not drawn) | 1.56 µg/mL (≈ 5.66 µM) | 3.12 µg/mL (≈ 11.3 µM) | 1.56 µg/mL (≈ 5.66 µM) | 1.56 µg/mL (≈ 5.66 µM) |  | 
10 | [O-][S+]1c2ccccc2SN1CC1CCCCC1 (stereo not drawn) | 1.56 µg/mL (≈ 5.83 µM) | 3.12 µg/mL (≈ 11.7 µM) | 1.56 µg/mL (≈ 5.83 µM) | 1.56 µg/mL (≈ 5.83 µM) |  | 
11 | [O-][S+]1c2ccccc2SN1Cc1ccc2ccccc2c1 (stereo not drawn) | 3.12 µg/mL (≈ 10 µM) | 12.5 µg/mL (≈ 40.1 µM) | 6.25 µg/mL (≈ 20.1 µM) | 3.12 µg/mL (≈ 10 µM) |  | 
12 | Cc1cccc2c1SN(Cc1ccccc1)[S+]2[O-] (stereo not drawn) | 12.5 µg/mL (≈ 45.4 µM) | 25 µg/mL (≈ 90.8 µM) | 25 µg/mL (≈ 90.8 µM) | 12.5 µg/mL (≈ 45.4 µM) |  | 
13 | C[C@@H]1[C@H](O)[C@@H](C)/C=C/C=C/C=C/C=C/C=C/C=C/C=C/[C@H](O[C@@H]2O[C@H](C)[C@@H](O)[C@H](N)[C@@H]2O)C[C@@H]2O[C@](O)(C[C@@H](O)C[C@@H](O)[C@H](O)CC[C@@H](O)C[C@@H](O)CC(=O)O[C@H]1C)C[C@H](O)[C@H]2C(=O)O [AMPHOTERICIN B] | 1.56 µg/mL (≈ 1.69 µM) | 25 µg/mL (≈ 27.1 µM) | 0.78 µg/mL (≈ 0.844 µM) | 1.56 µg/mL (≈ 1.69 µM) |  | 

Now from value to molecule:

Row | MIC (Candida albicans [1]) | MIC (Candida albicans [2]) | MIC (Candida albicans [3]) | MIC (Candida albicans [4]) | Plasma concentration (Rattus norvegicus [5]) | Excretion (Rattus norvegicus [6]) | Structure (SMILES)
14 | > 100 µg/mL | 50 µg/mL (≈ 147 µM) | > 100 µg/mL | > 100 µg/mL |  |  | [O-][S+](c1ccccc1)N(Cc1ccccc1)Sc1ccccc1 (stereo not drawn)
15 | 0.78 µg/mL (≈ 2.62 µM) | 1.56 µg/mL (≈ 5.25 µM) | 1.56 µg/mL (≈ 5.25 µM) | 0.78 µg/mL (≈ 2.62 µM) |  |  | [O-][S+]1c2ccccc2SN1Cc1c(F)cccc1F (stereo not drawn)
16 | 1.56 µg/mL (≈ 5.25 µM) | 3.12 µg/mL (≈ 10.5 µM) | 1.56 µg/mL (≈ 5.25 µM) | 1.56 µg/mL (≈ 5.25 µM) |  |  | [O-][S+]1c2ccccc2SN1Cc1ccc(F)c(F)c1 (stereo not drawn)
17 | 0.78 µg/mL (≈ 2.79 µM) | 1.56 µg/mL (≈ 5.58 µM) | 0.78 µg/mL (≈ 2.79 µM) | 0.78 µg/mL (≈ 2.79 µM) |  |  | [O-][S+]1c2ccc(F)cc2SN1Cc1ccccc1 (stereo not drawn)
18 | 1.56 µg/mL (≈ 5.39 µM) | 25 µg/mL (≈ 86.4 µM) | 3.12 µg/mL (≈ 10.8 µM) | 3.12 µg/mL (≈ 10.8 µM) |  |  | Cc1ccc(C)c2c1SN(Cc1ccccc1)[S+]2[O-] (stereo not drawn)
19 | > 100 µg/mL | > 100 µg/mL | > 100 µg/mL | > 100 µg/mL |  |  | CCCCCCCCCCCCCCCCN1Sc2ccccc2[S+]1[O-] (stereo not drawn)
20 | 100 µg/mL (≈ 237 µM) | > 100 µg/mL | > 100 µg/mL | 100 µg/mL (≈ 237 µM) |  |  | CCCCCCCC/C=C/CCCCCCCCN1Sc2ccccc2[S+]1[O-] (stereo not drawn)
21 | 12.5 µg/mL (≈ 42.9 µM) | 25 µg/mL (≈ 85.8 µM) | 25 µg/mL (≈ 85.8 µM) | 25 µg/mL (≈ 85.8 µM) |  |  | [O-][S+]1c2ccccc2SN1c1ccc2c(c1)OCO2 (stereo not drawn)
22 | 3.12 µg/mL (≈ 9.77 µM) | 3.12 µg/mL (≈ 9.77 µM) | 3.12 µg/mL (≈ 9.77 µM) | 3.12 µg/mL (≈ 9.77 µM) |  |  | COCC(Cc1ccccc1)N1Sc2ccccc2[S+]1[O-] (stereo not drawn)
23 | 25 µg/mL (≈ 128 µM) | 50 µg/mL (≈ 256 µM) | 50 µg/mL (≈ 256 µM) | 25 µg/mL (≈ 128 µM) |  |  | c1ccc2c(c1)SN(C1CC1)S2
24 | 6.25 µg/mL (≈ 20.5 µM) | 50 µg/mL (≈ 164 µM) | 25 µg/mL (≈ 81.8 µM) | 12.5 µg/mL (≈ 40.9 µM) |  |  | [O-][S+]1c2ccccc2SN1C12CC3CC(CC(C3)C1)C2 (stereo not drawn)
25 | 25 µg/mL (≈ 74.1 µM) | 25 µg/mL (≈ 74.1 µM) | 12.5 µg/mL (≈ 37 µM) | 6.25 µg/mL (≈ 18.5 µM) |  |  | [O-][S+]1c2ccccc2SN1C(c1ccccc1)c1ccccc1 (stereo not drawn)
26 | 12.5 µg/mL (≈ 35.6 µM) | 3.12 µg/mL (≈ 8.88 µM) | 12.5 µg/mL (≈ 35.6 µM) | 12.5 µg/mL (≈ 35.6 µM) |  |  | COc1cc(CN2Sc3ccccc3[S+]2[O-])cc(OC)c1OC (stereo not drawn)
27 | 0.78 µg/mL (≈ 2.68 µM) | 3.12 µg/mL (≈ 10.7 µM) | 0.78 µg/mL (≈ 2.68 µM) | 0.78 µg/mL (≈ 2.68 µM) |  |  | COc1ccc2c(c1)SN(Cc1ccccc1)[S+]2[O-] (stereo not drawn)
28 | 100 µg/mL (≈ 362 µM) | 100 µg/mL (≈ 362 µM) | 100 µg/mL (≈ 362 µM) | 100 µg/mL (≈ 362 µM) |  |  | [O-][S+]1c2ccccc2SN1CCc1ccncc1 (stereo not drawn)
29 | 25 µg/mL (≈ 88.2 µM) | 25 µg/mL (≈ 88.2 µM) | 25 µg/mL (≈ 88.2 µM) | 100 µg/mL (≈ 353 µM) |  |  | [O-][S+]1c2ccccc2SN1c1ccc(F)c(F)c1 (stereo not drawn)
